Entries after “also recorded” stand apart in the source; their conditions may differ. Ends that are not written are not given here. Peptide text beside a SMILES is read from it. * marks the point of attachment. FITC = O=C1OC2(c3ccc(O)cc3Oc3cc(O)ccc32)c2ccc(NC(=S)*)cc21
Legend:
ICAM-1 [1] = assay: Cross binding of JAM-Ap-FITC to ICAM-1; parameters: species or system mouse; conditions: increasing concentrations of anti-ICAM-1 antibody; presence and absence of JAM-A
Method in brief: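 bEnd.3 JAM-A-knockdown cells (stable shRNA) and JAM-A-expressing mBMEC in 96-well plates were primed with IL-1β plus TNF-α for 6 h or OGD/reoxygenation for 24 h in DMEM. They then received FITC-peptide with or without increasing anti-ICAM-1 antibody in D-PBS for 30 min at 4 °C. Cells washed 3×, fixed in 4% paraformaldehyde, and fluorescence read. FITC-scrambled peptide served as control.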

CD31 + brain microvessel = conditions: mouse, in vivo
JAM-A [2] = target: T1, JAM-A (Mus musculus, UniProt O88792); assay: Cell-based ELISA, JAM-A surface expression on mBMEC; conditions: CCL2 100 ng/ml; 2 and 24 h; p < 0.001
T1 sequence (O88792 27-300): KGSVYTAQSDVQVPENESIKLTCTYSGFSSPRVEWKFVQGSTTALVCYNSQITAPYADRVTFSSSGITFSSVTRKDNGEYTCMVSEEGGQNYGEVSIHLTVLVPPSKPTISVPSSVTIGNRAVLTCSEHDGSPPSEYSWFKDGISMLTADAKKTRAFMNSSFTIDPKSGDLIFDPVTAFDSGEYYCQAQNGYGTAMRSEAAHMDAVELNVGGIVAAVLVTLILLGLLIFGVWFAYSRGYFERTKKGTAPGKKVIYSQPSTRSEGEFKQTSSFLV

ICAM-1 [3] = assay: Cell-based ELISA, ICAM-1 surface expression on mBMEC; parameters: species or system mouse; conditions: CCL2 100 ng/ml
JAM-A [4] = target: T1, JAM-A; conditions: brain endothelial cells; ref Stamatovic et al., 2012; cited from earlier work
JAM-A [5] = target: T1, JAM-A; assay type: binding
Method in brief: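 mBMEC (first passage) plated in 96-well plates and incubated with a constant level of FITC-labelled peptide plus increasing unlabelled peptide. Cells washed 3× and fixed in 4% paraformaldehyde for 15 min at room temperature. Fluorescence read on a plate reader. Percent inhibition plotted against concentration and IC50 read from the curve. Three independent experiments.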

mBMEC monolayers = assay: In vitro permeability of mBMEC monolayers to inulin; assay type: cell-based, mouse; conditions: JAM-Ap 0.1–1000 μg/ml, 0–72 h
mBMEC = assay type: cell-based, mouse; conditions: 12 h
BBB, FITC-inulin = conditions: mouse, in vivo
[6] = system: neutrophils and monocytes in blood; conditions: mouse, in vivo
[7] = Physiological variables of mice before, during and 6 hrs after tMCAO; assay type: in vivo, mouse; conditions: ip injection, n = 10

CC(C)C[C@H](NC(=O)[C@@H](NC(=O)[C@H](Cc1ccc(O)cc1)NC(=O)[C@H](CC(=O)O)NC(=O)[C@H](CC(=O)O)NC(=O)[C@H](CC(N)=O)NC(=O)[C@H](CO)NC(=O)[C@H](Cc1ccccc1)NC(=O)[C@H](C)NC(=O)[C@H](CCCNC(=N)N)NC(=O)[C@@H](NC(=O)[C@H](CO)NC(=O)[C@H](CCCCNC(=S)Nc1ccc2c(c1)C(=O)OC21c2ccc(O)cc2Oc2cc(O)ccc21)NC(=O)[C@@H]1CCCN1C(=O)[C@@H](N)CC(N)=O)[C@@H](C)O)C(C)C)C(=O)N[C@@H](CC(N)=O)C(=O)N1CCC[C@H]1C(=O)N[C@H](C(=O)N[C@H](C(=O)NCC(=O)O)[C@@H](C)O)[C@@H](C)O [JAM-Ap-FITC] (H-NPK(FITC)STRAFSNDDYVLNPTTG-OH; N-terminus and C-terminus assumed)
binding affinity for ICAM-1 (ICAM-1 [1]): very low binding affinity
accumulation at luminal side of CD31 + brain microvessel (CD31 + brain microvessel): high accumulation
association with CD45 + cells in brain (CD31 + brain microvessel): not associated with CD45 + cells
nonspecific trapping in ischemic lesion (CD31 + brain microvessel): comparable with labeled control peptide (cp), at the level of threshold
accumulation in liver and lung microvessels or tissue (CD31 + brain microvessel; ip): did not detect significant amount

CCL2: chemokine CCL2 (PeproTech)
cell surface (apical) expression of JAM-A (JAM-A [2]): increased apical membrane JAM-A expression; also recorded: an increase in cell surface (apical) expression of JAM-A
ICAM-1 surface expression (ICAM-1 [3]): surface expression was also increased; also recorded: A similar degree of surface accumulation
JAM-A relocalization (JAM-A [4]): JAM-A became relocalized from the lateral to the apical membrane of brain endothelial cells

NPKSTRAFSNDDYVLNPTTG [JAM-Ap]
IC50 (JAM-A [5]): 25 nM
effect on barrier permeability to inulin (5 kDa), in vitro (mBMEC monolayers): no effect on barrier permeability to inulin
cell viability after treatment (mBMEC): > 99%
BBB permeability in control mice (BBB, FITC-inulin): no effect on permeability
blood MO (monocytes) [6]: 3.95 10^8
blood PMN [6]: 0.99 10^9/l
Glucose ([7]; 15 min MCAO): 142 ± 6 g/dL
PCO2 ([7]; 15 min MCAO): 34±2
PO2 ([7]; 15 min MCAO): 110±7
pH ([7]; 15 min MCAO): 7.32±0.012
rCBF ([7]; 15 min MCAO): 13±2%
Glucose ([7]; 6 hr post-tMCAO): 128 ± 9 g/dL
PCO2 ([7]; 6 hr post-tMCAO): 36±1
PO2 ([7]; 6 hr post-tMCAO): 115±10
pH ([7]; 6 hr post-tMCAO): 7.36±0.018
rCBF ([7]; 6 hr post-tMCAO): 100±1%
Glucose ([7]; before): 135 ± 3 g/dL
PCO2 ([7]; before): 32±2
PO2 ([7]; before): 123±5
pH ([7]; before): 7.36±0.03
rCBF ([7]; before): 100±0%

Source: publication PMC4273560 (Neurobiology of disease, 2014)
